Measured values pooled from the literature.
Compare with care: the assays were run in different laboratories.
Target: Serine/threonine-protein kinase mTOR (MTOR, Homo sapiens, UniProt P42345)

C=CC(=O)Nc1cc(Nc2nccc(Nc3cc(Cl)c(F)cc3C(C)(C)O)n2)c(OC)cc1N1CC[C@@H](N(C)C)C1 — inhibition (enzyme activity, inhibitor; 1 µM): 6%
CNCc1ccc(-c2cc(-c3nc(-c4ccc(S(=O)(=O)C(C)C)cc4)cnc3N)on2)cc1 — inhibition (enzyme activity, inhibitor; 2 µM): 37%
CN(c1nccc(-c2cnn3ncccc23)n1)C1CC1 — remaining signal (cell-free assay; 1 µM): 100%
O=C(CSc1nc2nccnc2c(=O)n1CCc1ccccc1)Nc1ccccc1 — inhibition (enzyme activity, inhibitor; 10 µM): 31%
CC(C)(C)c1nc(-c2cccc(NS(=O)(=O)c3c(F)cccc3F)c2F)c(-c2ccnc(N)n2)s1 — remaining activity (enzyme activity, inhibitor, radiometric; 1 µM): 99%
Cc1ccc(NC(=O)c2ccc(C)c(C(F)(F)F)c2)cc1C#Cc1nn(C2CCC(O)CC2)c2ncnc(N)c12 (centres unmarked) — remaining signal (cell-free assay, inhibitor; 10 µM): 101%
CS(=O)(=O)Nc1cccc(-c2csc(NC(=O)CSc3nc4nccnc4c(=O)n3CCc3ccccc3)n2)c1 — inhibition (enzyme activity, inhibitor; 10 µM): 1%
C[C@@H](c1cccc(C#N)c1)n1cc(Cl)cc(C(N)=O)c1=N — remaining binding (cell-free assay, competition with immobilised ligand; 1 µM): 96%
CCN(CC)c1ccc(C2=NNC(=O)CC2C)cc1[N+](=O)[O-] (centres unmarked) — remaining activity (enzyme activity, inhibitor; 10 µM): 110%
Cc1noc([C@H]2C[C@@H](c3ccc(C(F)(F)F)cc3)CN(C(=O)N3CCS(=O)(=O)C3)C2)n1 — remaining binding (cell-free assay, competition with immobilised ligand; 1 µM): 92%
COc1cc2ncnc(Nc3ccc(Oc4ccccc4)c(C)c3C)c2cc1OC — inhibition (enzyme activity, inhibitor; 1 µM): 0%
COCCOc1nc(-c2ccc(Cl)nc2)nc2c1CN(C(=O)c1ncn3ccccc13)CC2 — remaining binding (cell-free assay, competition with immobilised ligand; 0.1 µM): 97%
Nc1ncnc2occ(-c3ccc(NC(=O)Nc4cc(C(F)(F)F)ccc4F)cc3)c12 — remaining activity (enzyme activity, inhibitor; 20 µM): 74%
CNC(=O)Nc1ccc2c(c1)[C@@]1(CC2)OC(=O)N(CC(=O)N(Cc2ccc(F)cc2)[C@@H](C)C(F)(F)F)C1=O — remaining binding (cell-free assay, competition with immobilised ligand; 1 µM): 100%
COc1cc(Cl)c(C(=O)N[C@@H](CN[C@H]2CC[C@@H](N)CC2)Cc2ccc(C#N)cc2)cc1-c1ccc(CN[C@H](C)c2ccc(C)cc2)o1 — remaining activity (enzyme activity, inhibitor; 1 µM): 98%
COc1ccc2c(c1)O[C@@H](c1ccc(OC)c(OC)c1)C[C@H]2NC(=O)C1(c2ccc3c(c2)OC(F)(F)O3)CC1 — remaining binding (cell-free assay, competition with immobilised ligand; 1 µM): 100%
Cc1cc(NC(=O)c2cccc3cc(-c4cccc5[nH]nc(N)c45)ccc23)ccc1F — activity vs control (enzyme activity, inhibitor; 0.1 µM): 92%
